According to ChEMBL document CHEMBL1152612, “Ursolic acid derivatives induce cell cycle arrest and apoptosis in NTUB1 cells associated with reactive oxygen species” (Bioorg Med Chem, 2009):
Calls of active or inactive are those of the source. No cut-off for these calls is given here.

Legend:
[1] = Cell cycle arrest in human NTUB1 cells assessed as accumulation at G2/M phase at 50 uM after 48 hrs using propidium iodide staining by flow cytometry; type: functional, cell-based
Summary of the method: (§1)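 NTUB1 cells plated at 8 × 10⁵ per 10 cm dish and exposed to compound for 24 or 48 h; untreated controls got medium alone. Cells trypsinized, PBS-washed and fixed overnight in ice-cold MeOH at −20 °C, then stained with 50 µg/mL propidium iodide plus RNase A. DNA content was read by flow cytometry, with apoptosis taken as sub-G1 accumulation. Three independent experiments.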

[2] = Cell cycle arrest in human NTUB1 cells assessed as accumulation at G1 phase at 50 uM after 24 hrs using propidium iodide staining by flow cytometry; type: functional, cell-based; summary of the method: as §1
[3] = Cell cycle arrest in human NTUB1 cells assessed as accumulation at S phase at 50 uM after 24 hrs using propidium iodide staining by flow cytometry; type: functional, cell-based; summary of the method: as §1
[4] = Cell cycle arrest in human NTUB1 cells assessed as accumulation at S phase at 20 uM after 24 hrs using propidium iodide staining by flow cytometry; type: functional, cell-based; summary of the method: as §1
[5] = Cell cycle arrest in human NTUB1 cells assessed as accumulation at S phase at 50 uM after 48 hrs using propidium iodide staining by flow cytometry; type: functional, cell-based; summary of the method: as §1
[6] = Cytotoxicity against human NTUB1 cells after 72 hrs by MTT assay; type: functional, cell-based; conditions: NTUB1, 72 h
Summary of the method: (§2)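 Cells grown in RPMI 1640 with 10% FBS, penicillin/streptomycin and 2 mM L-glutamine at 37 °C under 5% CO₂. Seeded 1800 cells/well, left overnight, then given graded compound concentrations for 72 h; compounds diluted from DMSO, 0.1% DMSO in medium and in controls. MTT 2 mg/mL in PBS for 3 h, formazan dissolved in DMSO, absorbance 540 nm. Viability given as % of control; IC50 by median-effect analysis, mean ± SD.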

NTUB1 [7] = experiment: Increase in intracellular reactive oxygen species level in human NTUB1 cells at 20 uM after 24 hrs in presence of 1 mM N-acetyl-cysteine by DCFH-DA staining; type: functional, cell-based
Summary of the method: (§3)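 NTUB1 cells treated for 24 or 48 h, with or without 1 mM N-acetylcysteine. DCFH-DA (10 µM) added 30 min before harvest; cells then trypsinized, PBS-washed, and DCF green fluorescence read at once by flow cytometry through a 525 nm band-pass filter. Three independent experiments.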

NTUB1 [8] = experiment: Increase in intracellular reactive oxygen species level in human NTUB1 cells at 50 uM after 48 hrs by DCFH-DA staining; type: functional, cell-based; summary of the method: as §3
[9] = Induction of apoptosis in human NTUB1 cells assessed as accumulation at subG1 phase at 50 uM after 48 hrs using propidium iodide staining by flow cytometry; type: functional; summary of the method: as §1
NTUB1 [10] = experiment: Increase in intracellular reactive oxygen species level in human NTUB1 cells at 50 uM after 24 hrs in presence of 1 mM N-acetyl-cysteine by DCFH-DA staining; type: functional, cell-based; summary of the method: as §3
PC-3 = experiment: Cytotoxicity against human PC3 cells at 50 uM after 72 hrs by MTT assay; type: functional, cell-based; summary of the method: as §2
[11] = Cell cycle arrest in human NTUB1 cells assessed as accumulation at S phase at 20 uM after 48 hrs using propidium iodide staining by flow cytometry; type: functional, cell-based; summary of the method: as §1
[12] = Cell cycle arrest in human NTUB1 cells assessed as accumulation at G1 phase at 20 uM after 48 hrs using propidium iodide staining by flow cytometry; type: functional, cell-based; summary of the method: as §1
NTUB1 [13] = experiment: Increase in intracellular reactive oxygen species level in human NTUB1 cells at 20 uM after 48 hrs in presence of 1 mM N-acetyl-cysteine by DCFH-DA staining; type: functional, cell-based; summary of the method: as §3
A549 = experiment: Cytotoxicity against human A549 cells at 50 uM after 72 hrs by MTT assay; type: functional, cell-based; summary of the method: as §2
[14] = Induction of apoptosis in human NTUB1 cells assessed as accumulation at subG1 phase at 20 uM after 48 hrs using propidium iodide staining by flow cytometry; type: functional; summary of the method: as §1
[15] = Cell cycle arrest in human NTUB1 cells assessed as accumulation at G1 phase at 20 uM after 24 hrs using propidium iodide staining by flow cytometry; type: functional, cell-based; summary of the method: as §1
NTUB1 [16] = experiment: Increase in intracellular reactive oxygen species level in human NTUB1 cells at 50 uM after 48 hrs in presence of 1 mM N-acetyl-cysteine by DCFH-DA staining; type: functional, cell-based; summary of the method: as §3
[17] = Cell cycle arrest in human NTUB1 cells assessed as accumulation at G2/M phase at 50 uM after 24 hrs using propidium iodide staining by flow cytometry; type: functional, cell-based; summary of the method: as §1
NTUB1 [18] = experiment: Increase in intracellular reactive oxygen species level in human NTUB1 cells at 20 uM after 48 hrs by DCFH-DA staining; type: functional, cell-based; summary of the method: as §3
NTUB1 [19] = experiment: Increase in intracellular reactive oxygen species level in human NTUB1 cells at 50 uM after 24 hrs by DCFH-DA staining; type: functional, cell-based; summary of the method: as §3
[20] = Induction of apoptosis in human NTUB1 cells assessed as accumulation at subG1 phase at 20 uM after 24 hrs using propidium iodide staining by flow cytometry; type: functional; summary of the method: as §1
[21] = Induction of apoptosis in human NTUB1 cells assessed as accumulation at subG1 phase at 50 uM after 24 hrs using propidium iodide staining by flow cytometry; type: functional; summary of the method: as §1
NTUB1 [22] = experiment: Increase in intracellular reactive oxygen species level in human NTUB1 cells at 20 uM after 24 hrs by DCFH-DA staining; type: functional, cell-based; summary of the method: as §3
[23] = Cell cycle arrest in human NTUB1 cells assessed as accumulation at G2/M phase at 20 uM after 48 hrs using propidium iodide staining by flow cytometry; type: functional, cell-based; summary of the method: as §1
[24] = Cell cycle arrest in human NTUB1 cells assessed as accumulation at G2/M phase at 20 uM after 24 hrs using propidium iodide staining by flow cytometry; type: functional, cell-based; summary of the method: as §1
[25] = Cell cycle arrest in human NTUB1 cells assessed as accumulation at G1 phase at 50 uM after 48 hrs using propidium iodide staining by flow cytometry; type: functional, cell-based; summary of the method: as §1
Tubulin (Homo sapiens) = Tubulin (Homo sapiens) (UniProt P68371+Q9H4B7+P0DPH7+P68366+Q13509+Q71U36+P04350+Q3ZCM7+P07437+P68363+Q9BQE3+Q6PEY2+Q13885+Q9BVA1+Q9BUF5); experiment: Inhibition of tubulin polymerization in human NTUB1 cells assessed as blockade of microtubule assembly at 50 uM by indirect immunofluorescence staining; type: cell-based
Summary of the method: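 NTUB1 cells on coverslips were treated for 24 h, then fixed in 2% formaldehyde/PBS for 20 min and in cold methanol (−20 °C) for 3 min. Stained with anti-α-tubulin monoclonal antibody for 3 h at room temperature, then rhodamine-conjugated secondary antibody for 1 h in the dark. Mounted in 80% glycerol/PBS and examined by fluorescence microscopy.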

C=C(C)[C@@H]1CC[C@]2(C)[C@H](CC=C3[C@@H]4[C@@H](C)[C@H](C)CC[C@]4(C(=O)O)CC[C@]32C)[C@@]1(C)CCC(=O)O
Activity [1]: 11.1% | Activity [2]: 52.2% | Activity [3]: 6.9% | Activity [4]: 23.7% | Activity [5]: 3.05% | IC50 [6]: 25.5 µM | Activity (NTUB1 [7]): inactive | Activity (NTUB1 [8]): Active | Activity [9]: 14% | Activity (NTUB1 [10]): inactive | Activity (PC-3): Active | Activity [11]: 20.6% | Activity [12]: 52.2% | Activity (NTUB1 [13]): Active | Activity (A549): Active | Activity [14]: 5.12% | Activity [15]: 41.3% | Activity (NTUB1 [16]): Active | Activity [17]: 13.1% | Activity (NTUB1 [18]): Active | Activity (NTUB1 [19]): Active | Activity [20]: 21.68% | Activity [21]: 25.75% | Activity (NTUB1 [22]): Active | Activity [23]: 16.6% | Activity [24]: 10.9% | Activity [25]: 66.4% | Activity (Tubulin (Homo sapiens)): Active
